Measured values from ChEMBL document CHEMBL3817756, “Synthesis and Anti-Influenza Activity of Pyridine, Pyridazine, and Pyrimidine C-Nucleosides as Favipiravir (T-705) Analogues” (J Med Chem, 2016).
Activity calls are given as the source filed them. The calls are words filed in the database; no cut-off is given here.

Key:
[1] = Cytotoxicity against MDCK cells after 10 mins by CellTiter-Glo assay; type: cell-based, Canis lupus familiaris; conditions: dog
Procedure, shortened: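 Uninfected cultures run in parallel with the MDCK neuraminidase antiviral assay. CellTiter-Glo reagent added, 10 min at room temperature, luminescence read.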

Influenza A virus [2] = test: Antiviral activity against Influenza A virus A/WSN/33(H1N1) infected in MDCK cells assessed as inhibition of neuraminidase activity using 2'-(4-methylumbelliferyl)-alpha-D-N-acetylneuraminic acid substrate pretreated with cells for 24 hrs followed by viral infection measured after 20 hrs by fluorescence assay; type: functional, organism-based; conditions: A/WSN/1933(H1N1)
Procedure, shortened: (§1)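 MDCK cells at 1 × 10^4 cells/well in DMEM with 0.3% FBS, 1% penicillin/streptomycin and 1% DMSO. After 24 h, serially diluted compound was added for a further 24 h. Cells were infected with A/WSN/33 at 250 IU/well for 20 h at 37 °C. Supernatant was replaced with 25 μM MUNANA in 33 mM MES, pH 6.5, for 45 min at 30 °C. Reaction stopped with glycine pH 10.5/25% ethanol; fluorescence read at ex 355/em 460 nm. EC50 averaged over n ≥ 2.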

A549 [3] = test: Drug metabolism in human A549 cells assessed as nucleoside triphosphate formation at 50 uM after 24 hrs by LC-MS/Ms analysis; type: ADME, cell-based; conditions: a549, 24 h, BLD = below limit of detection
Influenza A virus [4] = test: Antiviral activity against Influenza A virus A/WSN/33(H1N1) infected in human A549 cells; type: functional, organism-based; conditions: A/WSN/1933(H1N1)
MDCK [5] = test: Prodrug conversion in MDCK cells assessed as ((2R,3S,4R,5S)-5-(2-carbamoyl-3-fluoropyridin-4-yl)-3,4-dihydroxytetrahydrofuran-2-yl)methyl tetrahydrogen triphosphate level per million cells at 50 uM after 24 hrs by LC-MS/Ms analysis; type: ADME, cell-based, Canis lupus familiaris; conditions: dog
A549 [6] = test: Prodrug conversion in human A549 cells assessed as ((2R,3S,4R,5S)-5-(2-carbamoyl-3-fluoropyridin-4-yl)-3,4-dihydroxytetrahydrofuran-2-yl)methyl dihydrogen phosphate level per million cells at 50 uM after 24 hrs by LC-MS/Ms analysis; type: ADME, cell-based; conditions: a549, 24 h
[7] = Prodrug conversion in NHBE cells assessed as ((2R,3S,4R,5S)-5-(2-carbamoyl-3-fluoropyridin-4-yl)-3,4-dihydroxytetrahydrofuran-2-yl)methyl tetrahydrogen triphosphate level per million cells at 50 uM after 24 hrs by LC-MS/Ms analysis; type: ADME, cell-based; conditions: human
Influenza A virus [8] = test: Antiviral activity against Influenza A virus infected in MDCK cells; type: functional, organism-based; procedure, shortened: as §1
MDCK [9] = test: Prodrug conversion in MDCK cells assessed as ((2R,3S,4R,5S)-5-(2-carbamoyl-3-fluoropyridin-4-yl)-3,4-dihydroxytetrahydrofuran-2-yl)methyl dihydrogen phosphate level per million cells at 50 uM after 24 hrs by LC-MS/Ms analysis; type: ADME, cell-based, Canis lupus familiaris; conditions: dog
[10] = Prodrug conversion in NHBE cells assessed as ((2R,3S,4R,5S)-5-(2-carbamoyl-3-fluoropyridin-4-yl)-3,4-dihydroxytetrahydrofuran-2-yl)methyl dihydrogen phosphate level per million cells at 50 uM after 24 hrs by LC-MS/Ms analysis; type: ADME, cell-based; conditions: human
A549 [11] = test: Prodrug conversion in human A549 cells assessed as ((2R,3S,4R,5S)-5-(2-carbamoyl-3-fluoropyridin-4-yl)-3,4-dihydroxytetrahydrofuran-2-yl)methyl tetrahydrogen triphosphate level per million cells at 50 uM after 24 hrs by LC-MS/Ms analysis; type: ADME, cell-based; conditions: a549, 24 h
[12] = Inhibition of human rhinovirus 16 RNA-dependent RNA polymerase assessed as inhibition of [3H]UTP incorporation using HCV 5'-untranslated region RNA template incubated for 2.5 hrs by radiometric assay; design: species or system rhinovirus A16
[13] = Inhibition of HCV NS5B RNA-dependent RNA polymerase assessed as inhibition of [3H]CTP incorporation using HCV 5'-untranslated region RNA template incubated for 2 hrs; design: species or system Hepacivirus hominis
Tni [14] = test: (§2) Binding affinity to recombinant Influenza A virus A/chicken/Nanchang/3-120/01(H3N2) RNA polymerase subunit C-terminal TAP/His6-tagged PA/PB1/PB2 expressed in Tni cells assessed as compound incorporation by measuring 10 to 14-mer product formation using 5'-pApG/14-nucleotide RNA with C as nucleotide as primer/template at 100 uM after 30 mins in presence of [alpha-33P]CTP by PAGE analysis; type: cell-based
Tni [15] = test: as §2, with “measuring” for “measuring 10 to”, “with U” for “with C”; type: cell-based
[16] = Inhibition of recombinant human Norovirus GII.4 RNA-dependent RNA polymerase expressed in Escherichia coli assessed as inhibition of [3H]UTP incorporation using HCV 5'-untranslated region RNA template incubated for 2.5 hrs by radiometric assay
Influenza A virus [17] = test: Antiviral activity against Influenza A virus A/WSN/33(H1N1) infected in NHBE cells; type: functional, organism-based; conditions: A/WSN/1933(H1N1)
A549 [18] = test: Drug metabolism in human A549 cells assessed as ((2R,3S,4R,5S)-5-(2-carbamoyl-3-fluoropyridin-4-yl)-3,4-dihydroxytetrahydrofuran-2-yl)methyl dihydrogen phosphate level per million cells at 50 uM after 24 hrs by LC-MS/Ms analysis; type: ADME, cell-based; conditions: a549, 24 h
[19] = Drug metabolism in NHBE cells assessed as ((2R,3S,4R,5S)-5-(2-carbamoyl-3-fluoropyridin-4-yl)-3,4-dihydroxytetrahydrofuran-2-yl)methyl dihydrogen phosphate level per million cells at 50 uM after 24 hrs by LC-MS/Ms analysis; type: ADME, cell-based; conditions: human
A549 [20] = test: Drug metabolism in human A549 cells assessed as ((2R,3S,4R,5S)-5-(2-carbamoyl-3-fluoropyridin-4-yl)-3,4-dihydroxytetrahydrofuran-2-yl)methyl tetrahydrogen triphosphate level per million cells at 50 uM after 24 hrs by LC-MS/Ms analysis; type: ADME, cell-based; conditions: a549, 24 h
[21] = Drug metabolism in NHBE cells assessed as ((2R,3S,4R,5S)-5-(2-carbamoyl-3-fluoropyridin-4-yl)-3,4-dihydroxytetrahydrofuran-2-yl)methyl tetrahydrogen triphosphate level per million cells at 50 uM after 24 hrs by LC-MS/Ms analysis; type: ADME, cell-based; conditions: human
MDCK [22] = test: Drug metabolism in MDCK cells assessed as ((2R,3S,4R,5S)-5-(2-carbamoyl-3-fluoropyridin-4-yl)-3,4-dihydroxytetrahydrofuran-2-yl)methyl dihydrogen phosphate level per million cells at 50 uM after 24 hrs by LC-MS/Ms analysis; type: ADME, cell-based, Canis lupus familiaris; conditions: dog
MDCK [23] = test: Drug metabolism in MDCK cells assessed as ((2R,3S,4R,5S)-5-(2-carbamoyl-3-fluoropyridin-4-yl)-3,4-dihydroxytetrahydrofuran-2-yl)methyl tetrahydrogen triphosphate level per million cells at 50 uM after 24 hrs by LC-MS/Ms analysis; type: ADME, cell-based, Canis lupus familiaris; conditions: dog
Lung [24] = test: Prodrug conversion in Balb/c mouse assessed as ((2R,3S,4R,5S)-5-(2-carbamoyl-3-fluoropyridin-4-yl)-3,4-dihydroxytetrahydrofuran-2-yl)methyl tetrahydrogen triphosphate level in lung at 2 mg/kg, iv measured at 0.25 hrs post dose by LC-MS/MS analysis; type: ADME, organism-based; conditions: in vivo
Procedure, shortened: (§3)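 Female Balb/c mice (N = 2), fasted overnight, given the prodrug IV at 2 mg/kg in 10% DMSO/60% PEG400/30% water. Under isoflurane anaesthesia, blood sampled at 0.25 and 2 h post dose. Parent nucleoside measured in blood; monophosphate and triphosphate measured in lung.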

Blood [25] = test: Prodrug conversion in Balb/c mouse assessed as 4-((2S,3R,4S,5R)-3,4-dihydroxy-5-(hydroxymethyl)tetrahydrofuran-2-yl)-3-fluoropicolinamide level in blood at 2 mg/kg, iv measured at 2 hrs post dose by LC-MS/MS analysis; type: ADME, organism-based; conditions: in vivo; procedure, shortened: as §3
Lung [26] = test: Prodrug conversion in Balb/c mouse assessed as ((2R,3S,4R,5S)-5-(2-carbamoyl-3-fluoropyridin-4-yl)-3,4-dihydroxytetrahydrofuran-2-yl)methyl dihydrogen phosphate level in lung at 2 mg/kg, iv measured at 0.25 hrs post dose by LC-MS/MS analysis; type: ADME, organism-based; conditions: in vivo; procedure, shortened: as §3
Lung [27] = test: Prodrug conversion in Balb/c mouse assessed as ((2R,3S,4R,5S)-5-(2-carbamoyl-3-fluoropyridin-4-yl)-3,4-dihydroxytetrahydrofuran-2-yl)methyl tetrahydrogen triphosphate level in lung at 2 mg/kg, iv measured at 2 hrs post dose by LC-MS/MS analysis; type: ADME, organism-based; conditions: in vivo, BLD = below limit of detection; procedure, shortened: as §3
Lung [28] = test: Prodrug conversion in Balb/c mouse assessed as ((2R,3S,4R,5S)-5-(2-carbamoyl-3-fluoropyridin-4-yl)-3,4-dihydroxytetrahydrofuran-2-yl)methyl dihydrogen phosphate level in lung at 2 mg/kg, iv measured at 2 hrs post dose by LC-MS/MS analysis; type: ADME, organism-based; conditions: in vivo; procedure, shortened: as §3
Blood [29] = test: Prodrug conversion in Balb/c mouse assessed as 4-((2S,3R,4S,5R)-3,4-dihydroxy-5-(hydroxymethyl)tetrahydrofuran-2-yl)-3-fluoropicolinamide level in blood at 2 mg/kg, iv measured at 0.25 hrs post dose by LC-MS/MS analysis; type: ADME, organism-based; conditions: in vivo; procedure, shortened: as §3

Compound: NC(=O)c1nccc([C@@H]2O[C@H](CO)[C@@H](O)[C@H]2F)c1F
- CC50 at 10 min [1]: 306 µM
- EC50 (Influenza A virus [2]): 87 µM

Compound: C#Cc1c([C@@H]2O[C@H](CO)[C@@H](O)[C@H]2O)ccnc1C(N)=O
- CC50 at 10 min [1]: 98 µM
- EC50 (Influenza A virus [2]): 36 µM

Compound: NC(=O)c1cc([C@@H]2O[C@H](CO)[C@@H](O)[C@H]2O)ccn1
- Drug metabolism (A549 [3]): BLD

Compound: NC(=O)c1nccc([C@@H]2O[C@H](CO)[C@@H](O)[C@H]2O)n1
- CC50 at 10 min [1]: > 200 µM
- EC50 (Influenza A virus [2]): 8.7 µM
- Drug metabolism (A549 [3]): BLD

Compound: C[C@H](NP(=O)(OC[C@H]1O[C@@H](c2ccnc(C(N)=O)c2F)[C@H](O)[C@@H]1O)Oc1ccccc1)C(=O)CC1CCCCC1 (some centres not stated)
- EC50 (Influenza A virus [4]): 74.1 µM
- Drug metabolism (MDCK [5]; BLD = below limit of detection): BLD
- Drug metabolism (A549 [6]): 59.5 pmol
- Drug metabolism ([7]; BLD = below limit of detection): BLD
- EC50 (Influenza A virus [2]): 129 µM
- EC50 (Influenza A virus [8]): 129 µM
- Drug metabolism (MDCK [9]): 44.7 pmol
- Drug metabolism [10]: 42.6 pmol
- Drug metabolism (A549 [11]; BLD = below limit of detection): BLD

Compound: Cn1cc([C@@H]2O[C@H](CO)[C@@H](O)[C@H]2O)c(=O)c(C(N)=O)n1
- CC50 at 10 min [1]: 291 µM
- EC50 (Influenza A virus [2]): 91 µM
- Drug metabolism (A549 [3]): BLD

Compound: NC(=O)c1nccc([C@@H]2O[C@H](CO)[C@@H](O)[C@H]2O)c1O
- CC50 at 10 min [1]: 2 µM
- EC50 (Influenza A virus [2]): 1.3 µM

Compound: NC(=O)c1nc(F)cn([C@@H]2O[C@H](CO)[C@@H](O)[C@H]2O)c1=O
- CC50 at 10 min [1]: > 400 µM
- EC50 (Influenza A virus [2]): 2.2 µM

Compound: NC(=O)c1nccc([C@@H]2O[C@](F)(CO)[C@@H](O)[C@H]2O)c1F
- CC50 at 10 min [1]: 185 µM
- EC50 (Influenza A virus [2]): 98 µM
- Drug metabolism (A549 [3]): BLD

Compound: C=Cc1c([C@@H]2O[C@H](CO)[C@@H](O)[C@H]2O)ccnc1C(N)=O
- CC50 at 10 min [1]: 152 µM
- EC50 (Influenza A virus [2]): 58 µM

Compound: NC(=O)c1nccc([C@@H]2O[C@H](COP(=O)(O)OP(=O)(O)OP(=O)(O)O)[C@@H](O)[C@H]2O)c1F
- IC50 [12]: 4 µM
- IC50 [13]: 5.3 µM
- Activity (Tni [14]): Active
- Activity (Tni [15]): Active
- IC50 [16]: 3.5 µM

Compound: NC(=O)c1nc(F)cnc1O [FAVIPIRAVIR]
- CC50 at 10 min [1]: > 400 µM
- EC50 (Influenza A virus [2]): 2.7 µM

Compound: NC(=O)c1nccc([C@@H]2O[C@H](CO)[C@@H](O)[C@H]2O)c1Cl
- Drug metabolism (A549 [3]): BLD

Compound: NC(=O)c1nccc([C@@H]2O[C@H](CO)[C@@H](O)[C@H]2O)c1F
- EC50 (Influenza A virus [4]): 52 µM
- EC50 (Influenza A virus [17]): 29.5 µM
- Drug metabolism (A549 [18]): 41 pmol
- Drug metabolism [19]: 262 pmol
- Drug metabolism (A549 [20]): 11.6 pmol
- Drug metabolism [21]: 21.6 pmol
- CC50 at 10 min [1]: > 400 µM
- EC50 (Influenza A virus [2]): 1.9 µM
- EC50 (Influenza A virus [8]): 1.9 µM
- Drug metabolism (MDCK [22]): 48.5 pmol
- Drug metabolism (MDCK [23]): 192 pmol

Compound: CC(C)(C)C(=O)OCOP(=O)(OCOC(=O)C(C)(C)C)OC[C@H]1O[C@@H](c2ccnc(C(N)=O)c2F)[C@H](O)[C@@H]1O
- EC50 (Influenza A virus [4]): 34.7 µM
- Drug metabolism (MDCK [5]): 179 pmol
- Drug metabolism (A549 [6]): 74 pmol
- Drug metabolism (Lung [24]): < 60 nM
- Drug metabolism (Blood [25]): 422 nM
- EC50 (Influenza A virus [17]): 57.5 µM
- Drug metabolism [7]: 7.22 pmol
- Drug metabolism (Lung [26]): 1764 nM
- Drug metabolism (Lung [27]): BLD
- CC50 at 10 min [1]: > 400 µM
- EC50 (Influenza A virus [2]): 5.8 µM
- EC50 (Influenza A virus [8]): 5.8 µM
- Drug metabolism (Lung [28]): 792 nM
- Drug metabolism (Blood [29]): 1436 nM
- Drug metabolism (MDCK [9]): 248 pmol
- Drug metabolism [10]: 113 pmol
- Drug metabolism (A549 [11]): 5 pmol

Compound: COc1c(C(N)=O)ccnc1[C@@H]1O[C@H](CO)[C@@H](O)[C@H]1O
- CC50 at 10 min [1]: 207 µM
- EC50 (Influenza A virus [2]): 88 µM
